# Source: PubChem
# Rows were chosen to be rich in hits. Some 2% of all compounds tested hit in one or more screens of this group.
# dFosB activator = enhances mouse delta FosB homodimer DNA binding; P13346; purified delta FosB, TAMRA-CDK5 oligo fluorescence polarization; percent of positive-control signal above neutral wells; activation, % at 25 µM; 0.99% of 340,000 active; AID 493131;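 active means mean activation above about 17%, with every replicate also reaching it, limit read from the data, passing the limit was not always enough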
# Target sequence (P13346 whole entry, looked up): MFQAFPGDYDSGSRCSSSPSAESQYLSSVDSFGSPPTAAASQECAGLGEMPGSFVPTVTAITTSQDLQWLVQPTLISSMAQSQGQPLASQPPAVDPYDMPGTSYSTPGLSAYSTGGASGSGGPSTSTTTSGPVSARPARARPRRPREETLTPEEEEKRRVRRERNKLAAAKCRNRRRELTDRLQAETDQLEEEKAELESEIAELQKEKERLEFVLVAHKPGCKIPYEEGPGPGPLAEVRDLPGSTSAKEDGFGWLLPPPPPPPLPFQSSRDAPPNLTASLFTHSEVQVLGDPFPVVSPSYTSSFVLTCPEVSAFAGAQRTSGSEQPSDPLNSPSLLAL
# CAL PDZ FP-1 = blocks peptide binding to the human CAL PDZ domain; Q9HD26; purified CAL PDZ, TMR-peptide fluorescence polarization, 1 h; inhibition, % at 24.9 µM; 0.92% of 300,000 active; AID 602252;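 active means mean inhibition of at least 30% with at least half of replicates also reaching 30%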;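 further: 0% = DMSO neutral control and 100% = excess unlabeled competitor peptide PRC23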
# CDK5 p35 inh = CDK5/p35 (human) kinase inhibition. Q00535+Q15078. Recombinant CDK5/p35, ADP-Glo luminescence, 60 min. inhibition, % at 10 µM. 0.01% of 330,000 active. AID 488839;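 active means highest replicate inhibition of at least 50% and at least 75% of replicates reaching 50%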;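 further: plate controls were DMSO neutral control for no effect and GW8510 at 10 µM for full effect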
# CAL PDZ FP-2 = human CAL PDZ-peptide interaction inhibition; Q9HD26; purified CAL PDZ, TMR-peptide fluorescence polarization, 1 h; inhibition, % at 20 µM; 0.02% of 330,000 active; AID 504414;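 active means highest replicate inhibition of at least 40%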;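 further: plate controls were DMSO neutral control wells for no effect and unlabeled competitor peptide control wells for full effect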
#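 System: purified tagged CAL PDZ domain construct (CerCALP). Schedule: 1 h incubation at room temperature before polarization reading. Medium: 25 mM sodium phosphate pH 7.4, 150 mM NaCl, TCEP, IgG, Thesit. Read-out: percent inhibition from loss of millipolarization. Measured by: FP readout, S and P plane fluorescence. Probe or stimulus: fluorescent TMR peptide probe.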
# Statin myotox sup = suppressors of simvastatin-induced myotoxicity in C2C12 myotubes; rescue of ATP level, % at 7.49 µM; ATP luminescence, 48 h; scaled: DMSO 0, geranylgeraniol control 100; 0.78% of 330,000 active;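 active means mean ATP rescue above about 67%, or every replicate alone reaching that limit, limit read from the data, passing the limit was not always enough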;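 further: myotubes were challenged with 10 µM simvastatin during compound exposure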
# S100A4 MyoIIA = inhibitors of human S100A4 binding to myosin IIA peptide | P26447 | S100A4/TAMRA-MyoIIA peptide fluorescence polarization | inhibition, % at 10.7 µM | 0.14% of 360,000 active;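 active means mean inhibition of at least 70% across replicates, with every replicate also reaching that level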
# Target sequence (P26447 whole entry, looked up): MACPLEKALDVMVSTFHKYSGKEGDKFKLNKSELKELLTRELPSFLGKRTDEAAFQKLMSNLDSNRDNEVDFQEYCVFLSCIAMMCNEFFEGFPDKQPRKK
#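 Test system – S100A4 monomer (human) · Compound – single-point compound testing · Schedule – 5 min incubation before reading · Probe or stimulus – TAMRA-labelled myosin IIA heavy-chain peptide probe, 5 nM · Benchmarks – neutral control DMSO, positive control TFP · Medium – Calcium-containing HEPES buffer, pH 7.2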
# Starred values were filed as active, the others as inactive; ? = inconclusive; . = no result shown; + = active, no number.
SMILES,dFosB activator,CAL PDZ FP-1,CDK5 p35 inh,CAL PDZ FP-2,Statin myotox sup,S100A4 MyoIIA
CCCS(=O)(=O)Nc1ccc(Nc2c3ccccc3nc3ccccc23)c(OC)c1,54*,-5,0,-2,.,2
O=C1Nc2cc(C(=O)NCCCN3CCCC3)ccc2S/C1=C\c1ccccc1,7,-5,5,-11,-5,-3
Cc1ccc(S(=O)(=O)NCc2ccccc2)cc1C(=O)NCC1CCCO1 (stereo unspecified),-1,-4,3,-2,.,+
CCOc1ccc(NC(=S)NCc2nc3ccccc3[nH]2)cc1,-10,7,-1,-4,.,3
O=C(O)c1ccccc1NS(=O)(=O)c1cccc(-n2sc3ccccc3c2=O)c1,-7,34*,1,0,?,1
O=C(C[C@H]1CC[C@H]2[C@@H](COC[C@@H](O)CN2C(=O)Nc2ccc(C(F)(F)F)cc2)O1)NCC1CC1,.,.,.,.,-60,6
CCN1CCN(Cc2ccc(NC(=O)c3ccc(C)c(NC(=O)N4CCNC4=O)c3)cc2C(F)(F)F)CC1,-34,0,2,-4,-7,-1
COc1ccc(S(=O)(=O)N2CCOCC2)cc1C(=O)NCC(c1ccccc1)c1ccccc1,1,42*,1,-1,12,-2
O=c1c(O)c(-c2ccc(O)cc2)oc2cc(O)cc(O)c12,6,-1,2,-1,-17,-1
NS(=O)(=O)c1ccc(NC(=O)COC(=O)c2cn(-c3ccccc3)nc2-c2ccccc2)cc1,2,-2,0,0,5,-3
CCc1ccc2nc3nc(C)cc(C)c3c(N)c2c1,?,-7,0,-10,-57,-5
O=C(N/N=C/c1ccc2c(c1)OCO2)c1cc(-c2ccc(F)cc2)nc2ccccc12,1,-4,0,-3,.,-2
CC(Oc1ccccc1)C(=O)N1CCc2ccccc2C1 (stereo unspecified),-1,.,0,0,5,2
COc1ccccc1NC(=O)c1ccc(NC(=O)c2cc3c(s2)CCC3)cc1,-13,0,0,-2,.,.
Cc1sc2ncnc(OCC(=O)Nc3ccc4c(c3)OCCO4)c2c1C,-6,-4,2,-1,-9,.
O=C(C[C@@H]1CC[C@@H]2[C@H](COC[C@H](O)CN2C(=O)c2cccnc2)O1)NCc1ccc(Cl)cc1,.,.,.,.,8,94*
Cc1ccc2c(cnn2C(=O)CCC(=O)N2CCCCC2)c1,-4,.,2,-1,-4,3
C[C@@H]1CN([C@H](C)CO)C(=O)Cc2cc(NC(=O)Cc3cn(C)c4ccccc34)ccc2O[C@H]1CN(C)S(=O)(=O)c1ccc(F)cc1,.,.,.,.,-13,-14
Cc1c(C(=O)NC(=S)Nc2ccc3c4c(cccc24)CC3)cccc1[N+](=O)[O-],-2,.,0,0,-25,.
COc1cccc(-c2csc(N3CCN(C(=O)Nc4ccccc4OC)CC3)n2)c1,-4,-1,3,-2,77*,0
Cc1cccn2c(=O)c3cc(C(=O)NCCc4ccccc4)c(=N)n(Cc4ccco4)c3nc12,5,1,-1,-5,-67,-5
CC(=O)Nc1ccc(C(=O)CCl)cc1,3,-4,0,0,0,94*
COC(=O)c1cc(OC)c(OC)cc1NC(=O)Nc1cccc(C(C)=O)c1,1,-5,1,0,114*,8
CCOC(=O)c1c(NC(=O)Cn2nc(C(=O)O)c3ccccc3c2=O)sc2c1CCC(C)C2 (stereo unspecified),-8,-2,-3,0,.,6
CCn1c(SCC(=O)c2ccc(Br)cc2)nnc1C(C)NC(=O)Cc1ccc(OC)cc1 (stereo unspecified),2,-1,2,-1,3,.
SMILES,dFosB activator,CAL PDZ FP-1,CDK5 p35 inh,CAL PDZ FP-2,Statin myotox sup,S100A4 MyoIIA
c1cncc(Oc2cccc(Oc3cccnc3)c2)c1,-2,-2,-1,-1,108*,.
CCCCc1nc2ccccc2c(=O)n1NC(=O)c1c(O)c2c(n(CC(C)C)c1=O)CCCC2,-11,-6,1,-1,-5,.
CN1CCN(CC(=O)NN2CC(=O)N(c3ccc(F)cc3)CC2=O)CC1,2,52*,2,0,.,-1
CS(=O)(=O)N1CCN(C(=O)c2cc(-c3ccncc3)nc3ccc(Cl)cc23)CC1,-7,-3,-1,0,108*,.
CC1Cc2ccccc2N1C(=O)C1CCCN(S(=O)(=O)c2cccc3nsnc23)C1 (stereo unspecified),-12,0,0,-4,34,.
COC(=O)NC(=S)Nc1ccc(Oc2ccc(Cl)cc2Cl)c(Cl)c1,1,0,1,0,126*,.
O=C(Cc1ccccc1)NCC(=O)N1CCN(c2ccccc2F)CC1,-4,-10,-4,-2,6,0
COC(=O)c1ccc(NC(=O)c2ccc(NC(=O)c3ccco3)cc2)cc1,122*,-4,-2,-2,-21,-1
CCOCCn1c(N2CCN(c3ccc(OC)cc3)CC2)nc2c1c(=O)[nH]c(=O)n2C,-8,-4,0,.,103*,12
C#CCN(Cc1ccco1)C(=O)c1nnc2c3ccccc3n(S(=O)(=O)c3ccccc3)c2n1,.,.,.,.,.,3
O=C(O)CN1C2=NCCCN2c2ccccc21,5,-5,4,.,.,2
O=C1[C@@H]2Cc3c([nH]c4ccccc34)C(c3ccccc3)N2C(=O)CN1C1CCN(Cc2ccccc2)CC1 (stereo partly specified),3,-3,-8,-1,-3,0
Cc1ccccc1N(C(=O)c1csnn1)C(C(=O)NC1CCCC1)c1ccncc1 (stereo unspecified),4,33*,-1,-2,11,?
O=C(O)[C@@H]1[C@@H](CO)[C@@H]2Cn3c(ccc(/C=C/c4ccccc4)c3=O)[C@@H]2N1C(=O)C1CCCC1,.,.,.,.,.,110*
C[C@@H]1CCCCO[C@H](CN(C)C(=O)Nc2cccc3ccccc23)[C@H](C)CN([C@@H](C)CO)C(=O)c2cc(N(C)C)ccc2O1,.,.,.,.,71*,-4
CCN1C(=O)c2ccc(C(=O)Nc3ncc(C)s3)cc2C1=O,-10,47*,2,13,.,-20
C[C@@H]1CN([C@@H](C)CO)C(=O)c2cc(NC(=O)Cn3cnnn3)ccc2O[C@@H]1CN(C)C(=O)Nc1ccc(F)cc1,.,.,.,.,-5,-17
CO[C@@H]1CN(C)C(=O)c2ccc(NC(=O)C3CC3)cc2OC[C@H](C)N(C(=O)CN2CCOCC2)C[C@@H]1C,.,.,.,.,4,10
Cc1ccc(N(C(=O)c2csnn2)C(C(=O)NC2CCCCC2)c2ccccn2)cc1C (stereo unspecified),1,-2,-2,-3,81*,1
COc1ccc(-c2ncc3ccccn23)cc1,-7,1,0,-2,99*,.
O=S(=O)(c1ccc(Br)cc1)N1CCN=C1SCc1cccnc1,-2,45*,0,-1,.,4
N#CCc1c(C#N)c(N)nc(N2CCN(S(=O)(=O)c3ccccc3)CC2)c1C#N,9,0,0,-2,84*,.
Cc1ccc(-c2cc(C(=O)N3CCCc4ccccc43)c3ccccc3n2)cc1,-16,.,-1,-1,26,.
CC(OC(=O)c1cc(S(=O)(=O)N2CCOCC2)ccc1Br)C(=O)N1CCOCC1 (stereo unspecified),1,43*,1,-1,-6,-2
